In ChEMBL document CHEMBL3108700, “Designing anti-inflammatory drugs from parasitic worms: a synthetic small molecule analogue of the Acanthocheilonema viteae product ES-62 prevents development of collagen-induced arthritis” (J Med Chem, 2013):
Activity calls are given as the source filed them. The rule behind the calls is not given here.

How the values were obtained:
[1] = target: T1, Toll-like receptor 9 (Mus musculus) (UniProt Q9EQU3); experiment: Inhibition of TLR9 in BALB/c mouse BMDM assessed as downregulation of CpG-stimulated IL-6 level at 5 ug/ml preincubated for 18 hrs followed by CpG challenge measured after 24 hrs by ELISA relative to control
T1 sequence (whole entry): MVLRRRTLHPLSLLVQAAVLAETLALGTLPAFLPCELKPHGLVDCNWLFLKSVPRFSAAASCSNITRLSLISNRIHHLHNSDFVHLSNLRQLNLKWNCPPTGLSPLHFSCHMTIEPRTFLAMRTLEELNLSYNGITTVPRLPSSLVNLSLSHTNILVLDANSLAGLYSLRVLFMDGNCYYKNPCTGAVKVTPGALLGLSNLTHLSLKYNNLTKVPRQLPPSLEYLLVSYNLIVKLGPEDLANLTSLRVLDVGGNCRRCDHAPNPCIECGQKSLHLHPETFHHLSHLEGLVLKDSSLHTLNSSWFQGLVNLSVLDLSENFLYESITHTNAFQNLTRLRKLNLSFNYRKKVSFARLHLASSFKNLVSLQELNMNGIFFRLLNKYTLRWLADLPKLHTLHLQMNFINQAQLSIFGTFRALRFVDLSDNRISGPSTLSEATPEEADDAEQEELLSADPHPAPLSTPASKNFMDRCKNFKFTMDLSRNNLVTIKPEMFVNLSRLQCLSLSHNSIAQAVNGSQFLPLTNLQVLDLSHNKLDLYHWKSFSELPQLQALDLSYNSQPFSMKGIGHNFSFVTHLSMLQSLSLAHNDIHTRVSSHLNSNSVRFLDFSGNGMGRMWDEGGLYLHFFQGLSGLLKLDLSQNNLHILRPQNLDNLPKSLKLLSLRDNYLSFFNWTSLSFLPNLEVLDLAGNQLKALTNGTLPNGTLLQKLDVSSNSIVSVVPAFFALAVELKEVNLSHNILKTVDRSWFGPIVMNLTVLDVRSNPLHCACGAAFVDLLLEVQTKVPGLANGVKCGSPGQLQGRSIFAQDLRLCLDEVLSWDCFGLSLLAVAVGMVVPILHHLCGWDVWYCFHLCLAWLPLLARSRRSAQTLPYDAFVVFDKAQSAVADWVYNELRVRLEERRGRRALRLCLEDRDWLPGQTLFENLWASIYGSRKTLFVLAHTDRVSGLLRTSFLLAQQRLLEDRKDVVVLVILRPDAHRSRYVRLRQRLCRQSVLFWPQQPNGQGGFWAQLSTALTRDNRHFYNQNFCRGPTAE
Method in brief: (§1)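 BALB/c male bone marrow macrophages were differentiated 7 days with L929 supernatant (≥99% CD11b+/F4/80+). Cells were plated at 2 × 10^5/well in triplicate, rested overnight, and given compounds at 5 μg/mL for 18 h. They were then stimulated with 100 ng/mL S. minnesota LPS, 10 ng/mL Pam3CSK4 (BLP) or 0.01 μM CpG for 24 h. Supernatant IL-12p40 and IL-6 were measured by ELISA (sensitivity 16 pg/mL).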

[2] = target: T2, Toll-like receptor 4 (Mus musculus) (UniProt Q9QUK6); experiment: Inhibition of TLR4 in BALB/c mouse BMDM assessed as downregulation of LPS-stimulated IL-6 level at 5 ug/ml preincubated for 18 hrs followed by LPS challenge measured after 24 hrs by ELISA relative to control; method in brief: as §1
T2 sequence (whole entry): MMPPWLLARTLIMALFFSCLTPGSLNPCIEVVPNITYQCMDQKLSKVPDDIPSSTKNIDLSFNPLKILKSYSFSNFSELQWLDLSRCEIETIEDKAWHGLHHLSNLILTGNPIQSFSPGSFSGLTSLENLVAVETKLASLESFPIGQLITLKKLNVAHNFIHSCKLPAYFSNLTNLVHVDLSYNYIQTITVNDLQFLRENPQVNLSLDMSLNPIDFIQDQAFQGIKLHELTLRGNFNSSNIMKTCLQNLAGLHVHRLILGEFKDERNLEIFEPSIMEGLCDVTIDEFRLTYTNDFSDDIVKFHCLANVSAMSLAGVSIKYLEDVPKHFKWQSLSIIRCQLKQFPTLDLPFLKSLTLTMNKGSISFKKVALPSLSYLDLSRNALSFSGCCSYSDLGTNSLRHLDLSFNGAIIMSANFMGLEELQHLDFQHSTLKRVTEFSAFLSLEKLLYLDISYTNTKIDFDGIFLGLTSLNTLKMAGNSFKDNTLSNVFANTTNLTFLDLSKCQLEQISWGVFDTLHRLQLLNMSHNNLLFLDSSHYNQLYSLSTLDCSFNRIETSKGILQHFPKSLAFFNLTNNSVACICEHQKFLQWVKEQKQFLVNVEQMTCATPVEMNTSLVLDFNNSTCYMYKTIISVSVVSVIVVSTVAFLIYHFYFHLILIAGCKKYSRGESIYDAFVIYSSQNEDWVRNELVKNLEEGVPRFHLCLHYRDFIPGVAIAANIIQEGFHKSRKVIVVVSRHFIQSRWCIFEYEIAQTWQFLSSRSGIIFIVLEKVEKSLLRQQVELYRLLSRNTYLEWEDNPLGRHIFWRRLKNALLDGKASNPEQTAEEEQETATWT

[3] = target: T2, Toll-like receptor 4 (Mus musculus); experiment: Inhibition of TLR4 in BALB/c mouse BMDM assessed as downregulation of LPS-stimulated IL-12p40 level at 5 ug/ml preincubated for 18 hrs followed by LPS challenge measured after 24 hrs by ELISA relative to control; method in brief: as §1
[4] = target: T3, TLR2/TLR6 (Mus musculus) (UniProt Q9QUN7+Q9EPW9); experiment: Inhibition of TLR2/6 in BALB/c mouse BMDM assessed as downregulation of BLP-stimulated IL-6 level at 5 ug/ml preincubated for 18 hrs followed by BLP challenge measured after 24 hrs by ELISA relative to control; type: protein-complex assay; method in brief: as §1
[5] = target: T3, TLR2/TLR6 (Mus musculus); experiment: Inhibition of TLR2/6 in BALB/c mouse BMDM assessed as downregulation of BLP-stimulated IL-12p40 level at 5 ug/ml preincubated for 18 hrs followed by BLP challenge measured after 24 hrs by ELISA relative to control; type: protein-complex assay; method in brief: as §1
[6] = target: T1, Toll-like receptor 9 (Mus musculus); experiment: Inhibition of TLR9 in BALB/c mouse BMDM assessed as downregulation of CpG-stimulated IL-12p40 level at 5 ug/ml preincubated for 18 hrs followed by CpG challenge measured after 24 hrs by ELISA relative to control; method in brief: as §1

inhibition [1]	inhibition [2]	inhibition [3]	inhibition [4]	inhibition [5]	inhibition [6]	Structure (SMILES)
inactive	inactive	inactive	inactive	inactive	inactive	CN(C)CCCNC(=O)Cc1ccccc1
inactive	inactive	inactive	inactive	inactive	inactive	O=S(=O)(Cc1ccccc1)NCCN1CCCC1
inactive	inactive	inactive	inactive	inactive	inactive	O=S(=O)(CCN1CCCC1)NCc1ccccc1
Active	inactive	Active	inactive	inactive	Active	O=C(Cc1ccccc1)NCCN1CCOCC1
inactive	inactive	inactive	inactive	inactive	inactive	Cc1ccc(CS(=O)(=O)NCCN2CCOCC2)cc1
inactive	inactive	inactive	inactive	inactive	inactive	Cc1ccc(CNS(=O)(=O)CCN2CCOCC2)cc1
inactive	inactive	inactive	inactive	inactive	inactive	O=S(=O)(CCN1CCOCC1)Nc1ccccc1
inactive	inactive	inactive	inactive	inactive	inactive	O=S(=O)(Cc1ccccc1)NCCN1CCOCC1
inactive	inactive	inactive	inactive	inactive	inactive	O=S(=O)(CCN1CCOCC1)Cc1cccc(F)c1
Active	inactive	Active	inactive	inactive	inactive	CN(C)CCNC(=O)Cc1ccccc1
inactive	inactive	inactive	inactive	inactive	inactive	O=S(=O)(CCN1CCOCC1)NCc1ccc(Br)cc1

The remaining lines, values behind:

Structure (SMILES)	inhibition [1]	inhibition [2]	inhibition [3]	inhibition [4]	inhibition [5]	inhibition [6]
Cc1ccc(CS(=O)(=O)CCCN(C)C)cc1	inactive	inactive	inactive	inactive	inactive	inactive
O=S(=O)(CCN1CCCC1)Cc1cccc(F)c1	inactive	inactive	inactive	inactive	Active	inactive
Cc1ccc(CNS(=O)(=O)CCN(C)C)cc1	inactive	inactive	inactive	inactive	inactive	inactive
O=S(=O)(CCN1CCOCC1)Nc1ccc(F)cc1	inactive	inactive	Active	inactive	inactive	inactive
O=S(=O)(CCN1CCOCC1)Cc1ccc(F)cc1	inactive	Active	inactive	inactive	inactive	inactive
Cc1ccc(CNS(=O)(=O)CCN(C)CCN(C)C)cc1	Active	Active	Active	Active	inactive	inactive
CN(C)CCOP(=O)(O)Cc1ccc([N+](=O)[O-])cc1	inactive	inactive	inactive	inactive	inactive	inactive
O=S(=O)(CCN1CCCC1)NCc1ccc(Br)cc1	inactive	inactive	inactive	inactive	inactive	inactive
Cc1ccc(CS(=O)(=O)CCN2CCCC2)cc1	inactive	Active	Active	Active	Active	inactive
CN(C)CCCNS(=O)(=O)Cc1ccc(F)cc1	inactive	inactive	inactive	inactive	inactive	inactive
Cc1ccc(CS(=O)(=O)NCCN(C)C)cc1	inactive	inactive	inactive	inactive	inactive	inactive
CN(C)CCS(=O)(=O)Cc1ccc(F)cc1	inactive	inactive	inactive	Active	Active	inactive
O=[N+]([O-])c1ccc(CS(=O)(=O)NCCN2CCCC2)cc1	inactive	inactive	inactive	inactive	inactive	inactive
